Arbovirus inh – blocks arbovirus infection | arbovirus infection cell-based antiviral screen | inhibition, % at 10 µM | 200,000 tested, 0.37% active | AID 1251; in the data active = inhibition above about 30%
Furin inhibitor – blocks human furin protease activity; P09958; purified furin, fluorogenic substrate cleavage; inhibition, % at 20 µM or 30 µM; 220,000 tested, 0.061% active; AID 463115; in the data active = inhibition above about 25%
Target sequence (P09958 108-714 limits assumed): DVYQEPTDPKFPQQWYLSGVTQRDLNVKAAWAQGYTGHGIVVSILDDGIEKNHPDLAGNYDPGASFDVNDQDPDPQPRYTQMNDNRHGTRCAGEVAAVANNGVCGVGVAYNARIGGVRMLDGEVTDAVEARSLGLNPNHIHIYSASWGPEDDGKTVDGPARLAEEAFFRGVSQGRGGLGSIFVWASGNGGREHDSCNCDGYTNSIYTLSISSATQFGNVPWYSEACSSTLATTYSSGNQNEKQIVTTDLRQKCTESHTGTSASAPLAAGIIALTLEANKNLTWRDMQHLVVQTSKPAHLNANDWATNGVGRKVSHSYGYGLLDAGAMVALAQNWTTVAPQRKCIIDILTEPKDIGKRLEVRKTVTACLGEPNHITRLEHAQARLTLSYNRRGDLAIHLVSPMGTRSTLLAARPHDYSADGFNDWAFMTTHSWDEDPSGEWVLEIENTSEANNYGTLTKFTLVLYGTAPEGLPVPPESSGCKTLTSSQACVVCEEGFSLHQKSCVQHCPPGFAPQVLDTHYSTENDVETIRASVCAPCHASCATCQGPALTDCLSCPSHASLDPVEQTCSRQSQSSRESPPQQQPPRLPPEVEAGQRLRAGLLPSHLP
ABCG2 inh – human ABCG2 inhibition, ABCB1 as counter-screen; Q9UNQ0; 190,000 tested, 0.1% active; inhibition, % at 6.6 µM; IgMXP3 cells, JC-1 efflux, flow cytometry;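 active = inhibition above 80%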;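 note: 0% = DMSO and 100% = nicardipine control wells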
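Measure – % inhibition of efflux relative to nicardipine and DMSO · Test system – ABCG2 IgMXP3 and barcoded ABCB1 CCRF-Adr cell mix · Control set – nicardipine as high control, DMSO as low control · Compound – one concentration, 6.6 µM final · Signal – flow cytometry of retained JC-1 fluorescence · Timing – 10 min exposure at 25 °C with rotation, no wash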
ABCB1 block – human ABCB1 inhibition, ABCG2 as counter-screen. inhibition, % at 6.6 µM. P08183. 190,000 tested, 0.067% active. CCRF-Adr cells, JC-1 efflux, flow cytometry; in the data active = inhibition above about 40%;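 note: 0% = vehicle and 100% = reference inhibitor; higher value means more JC-1 retained so stronger ABCB1 efflux block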
HSV replic up – increases HSV replication in cells. maximum fold increase. HSV replication augmentation in cells, fold increase. 220,000 tested, 0.005% active. AID 1956; in the data active = maximum fold increase above about 1.5; tested in PC3 cells
NCF1 inh – p47phox (human) inhibition; p47phox/p22phox peptide binding, fluorescence polarization, 2 h; inhibition, % at 24.7 µM; 220,000 tested, 0.53% active;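 active = inhibition above about 30%, limit read from the data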;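 note: 0% = p47phox with labelled peptide and 100% = labelled peptide alone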
Starred values were filed as active, the others as inactive; i = inactive; . = no result shown. This is a sample that favours compounds with a hit; in the whole collection about 0.95% have one here.

SMILES | Arbovirus inh | Furin inhibitor | ABCG2 inh | ABCB1 block | HSV replic up | NCF1 inh
C#CCOCCOCCOCCNc1nc(N2CCOCC2)nc(N2CCN(C(=O)[C@H](Cc3cc4ccccc4[nH]3)n3cc([C@@H](N)C(C)CC)nn3)CC2)n1 (stereo partly drawn) | 0 | -17 | -1 | -1 | i | 1
Nc1ccc(C(=O)O)c(O)c1 | 0 | -41 | -5 | -1 | i | -10
O=C1ON=C(c2ccccc2)/C1=C/c1ccc(-c2ccccc2[N+](=O)[O-])o1 | -35 | -1 | -5 | -1 | i | 142*
CN1c2ccccc2N(C)C1(C)c1ccccc1 | 10 | -18 | -4 | -1 | i | 70*
CC(Sc1nc(C(C)(C)C)cc(-c2ccccc2)c1C#N)C(=O)Nc1ccccc1 (stereo not drawn) | 1 | -12 | -7 | -1 | i | 1
C#CCOCCOCCOCCNc1nc(N2CCN(C(=O)C(Cc3cc4ccccc4[nH]3)n3cc(C(N)C(C)CC)nn3)CC2)nc(N2CCN(C(=O)C(Cc3cc4ccccc4[nH]3)n3cc(C(N)C(C)CC)nn3)CC2)n1 (stereo not drawn) | -4 | -22 | 1 | 1 | . | 67*
CCN(CC)C1=NS(=O)(=O)c2cc([N+](=O)[O-])ccc21 | -9 | -22 | 2 | 1 | i | 56*
Cn1c(C(C#N)C2=C(Cl)C(=O)N(c3ccccc3)C2=O)nc2ccccc21 (stereo not drawn) | 6 | -10 | 3 | 2 | i | 48*
Cc1cc(C)n2nc(C(=O)NNC(=O)c3ccc(Cl)cc3)nc2n1 | . | -4 | . | . | i | 36*
CN1C(=O)N(C)C2(c3ccccc3)NC(=O)NC12c1ccccc1 (stereo not drawn) | 2 | -20 | 1 | 1 | i | -8
Nc1nc(-c2ccccc2)c(-c2ccc([N+](=O)[O-])cc2)s1 | 33* | -12 | 1 | 0 | i | -7
COCCCN(Cc1ccco1)C(=O)Cn1ncc2c(=O)oc3ccc(C)cc3c21 | . | -22 | . | . | i | -1
Cn1c(OCc2ccc3c(c2)OCO3)nc2c1c(=O)n(Cc1ccc(Cl)c(Cl)c1)c(=O)n2C | -8 | -4 | -14 | -2 | . | 55*
O=C(Nc1ccc2c(c1)OCCO2)c1c(F)c(F)c(F)c(F)c1F | 0 | -20 | 7 | 0 | i | 63*
Cc1ccc(S(=O)(=O)N2CCOCC2)cc1C(=O)Nc1ccc(S(=O)(=O)Nc2nccs2)cc1 | 6 | -18 | -8 | -1 | i | -2
CC(C)CCC1(CCNC(C)c2cccs2)CCOC(C)(C)C1 (stereo not drawn) | . | -24 | . | . | i | 2
CN(C)CCOC(=O)c1ccc2[nH]c3c(c2c1)CSCC3 | . | -20 | . | . | i | -32
O=C1CCC/C(=N\NC(=O)c2ccc(COc3cccc4cccnc34)cc2)C1 | -15 | -20 | 0 | 0 | i | -9
CCN(CC)Cc1c(O)c(Cl)cc2c3c(c(=O)oc12)CCCC3 | 19 | -14 | 2 | 1 | i | -9
O=[N+]([O-])c1cc(/C=N\Nc2nc(-c3ccccc3)cs2)ccc1O | 48* | -21 | -5 | -4 | i | -7
N#CC1=C(N)C2=C(N3CCCCC3)CCCC2C1(C#N)C#N (stereo not drawn) | 3 | -19 | -1 | 0 | i | -1
Cn1ncc(Cl)c1C(=O)Nc1cccc(Cl)c1 | -5 | 30* | 5 | 2 | i | -11
O=C(COC(=O)c1ccccc1)NCC1CCCO1 (stereo not drawn) | 11 | -23 | 5 | 1 | i | 8
CCOC(=O)c1c(NC(=O)CCNCc2ccco2)sc2c1CCC2 | . | -19 | . | . | i | -17
O=C(CSc1nnc(-c2cccnc2)n1CCN1CCCCC1)Nc1cccc(Cl)c1 | 8 | -26 | 4 | . | . | -3
SMILES | Arbovirus inh | Furin inhibitor | ABCG2 inh | ABCB1 block | HSV replic up | NCF1 inh
CC/C(=N/O)C(=O)c1ccc(Br)cc1 | 20 | -20 | 2 | 0 | i | 5
Cc1ccc(NC(=S)N/C(=N/S(=O)(=O)c2ccccc2)c2ccccc2)cc1 | 10 | -2 | -1 | 0 | i | 164*
O=C(NNc1cc(N2CCOCC2)nc(N2CCOCC2)n1)c1ccc([N+](=O)[O-])cc1 | 5 | -1 | 2 | 0 | i | 49*
Cc1cc(Br)ccc1OCCCCN1CCCCC1 | -27 | -30 | -1 | 0 | i | 48*
COc1ccc(-c2nn(-c3ccccc3)cc2C(=O)NC(=S)Nc2cc(Cl)ccc2Cl)cc1 | . | -6 | . | . | i | -23
COc1ccc(N=Cc2c(O)n(-c3ccc(OC)cc3)c(=O)c3ccccc23)cc1 | -14 | -30 | 6 | 0 | i | 33*
Cc1ccc(NC2=C(Cl)C(=O)c3ccccc3C2=O)cc1 | -48 | 8 | 10 | 0 | i | -16
Nc1cc(C(=O)O)ccc1Nc1ccc(F)c(F)c1 | 2 | -6 | 2 | 1 | i | 30*
O=C(CSc1nnc2scc(-c3ccccc3)n12)Nc1nsc(-c2ccccc2)n1 | -3 | -14 | 4 | 1 | i | 45*
CCOC(=O)C(CC)Sc1nc2c(c(=O)[nH]c(=O)n2C)n1C/C=C(/C)Cl (stereo not drawn) | 4 | 28* | 2 | 1 | i | -10
Cc1ccc(CSc2nnc(C)c(=O)[nH]2)cc1 | 6 | -14 | 0 | 0 | i | 67*
COC(=O)c1ccccc1NC(=O)CN1CCC(NC(=O)c2ccccc2C)CC1 | 83* | -6 | 8 | 4 | i | 18
CCOc1ccc(-c2nc3scc(-c4cccs4)c3c(=O)[nH]2)cc1 | -3 | -29 | 2 | 0 | i | -19
C#CCOCCOCCOCCNc1nc(N2CCN(C(=O)[C@H]([C@@H](C)CC)n3cc([C@@H](N)CC(C)C)nn3)CC2)nc(N2CCN(C(=O)[C@H](Cc3cc4ccccc4[nH]3)n3cc([C@@H](N)Cc4ccc(O)cc4)nn3)CC2)n1 | -9 | -18 | -2 | -1 | . | 53*
COc1ccc(/C(N)=N/OC(=O)Cc2ccc(OC)c(OC)c2)cc1 | 8 | -16 | 45 | -1 | i | -8
